In ChEMBL document CHEMBL4041482, “Synthesis, evaluation, and CoMFA study of fluoroquinophenoxazine derivatives as bacterial topoisomerase IA inhibitors” (Eur J Med Chem, 2017):
In brackets after ≈: the same amount, converted by molar mass.

How the values were obtained:
[1] = Stability of the compound in DMSO-d6 solvent after several weeks by 1H NMR method; format: physicochemical
[2] = system: Escherichia coli; assay: Antibacterial activity against Escherichia coli BAS3023 harboring imp mutant by microdilution method; format: functional
How it was run: (§1)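 MICs determined by standard broth microdilution in cation-adjusted Mueller-Hinton Broth; E. coli BAS3023 carries an imp mutation conferring membrane permeability to small molecules, MG1655 K12 is wild type.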

[3] = Inhibition of recombinant Escherichia coli topoisomerase 1a expressed in Escherichia coli assessed as reduction in enzyme-mediated relaxation of supercoiled pBAD/Thio DNA preincubated with enzyme followed by substrate addition measured after 30 mins by ethidium bromide staining based agarose gel electrophoresis method
[4] = target: DNA topoisomerase 2-alpha (Homo sapiens, UniProt P11388); assay: Inhibition of human topoisomerase-2alpha assessed as reduction in enzyme-mediated decatenation using kinetoplast DNA as substrate after 15 mins by ethidium bromide staining based agarose gel electrophoresis method
DNA topoisomerase 2-alpha, sequence (P11388 whole entry): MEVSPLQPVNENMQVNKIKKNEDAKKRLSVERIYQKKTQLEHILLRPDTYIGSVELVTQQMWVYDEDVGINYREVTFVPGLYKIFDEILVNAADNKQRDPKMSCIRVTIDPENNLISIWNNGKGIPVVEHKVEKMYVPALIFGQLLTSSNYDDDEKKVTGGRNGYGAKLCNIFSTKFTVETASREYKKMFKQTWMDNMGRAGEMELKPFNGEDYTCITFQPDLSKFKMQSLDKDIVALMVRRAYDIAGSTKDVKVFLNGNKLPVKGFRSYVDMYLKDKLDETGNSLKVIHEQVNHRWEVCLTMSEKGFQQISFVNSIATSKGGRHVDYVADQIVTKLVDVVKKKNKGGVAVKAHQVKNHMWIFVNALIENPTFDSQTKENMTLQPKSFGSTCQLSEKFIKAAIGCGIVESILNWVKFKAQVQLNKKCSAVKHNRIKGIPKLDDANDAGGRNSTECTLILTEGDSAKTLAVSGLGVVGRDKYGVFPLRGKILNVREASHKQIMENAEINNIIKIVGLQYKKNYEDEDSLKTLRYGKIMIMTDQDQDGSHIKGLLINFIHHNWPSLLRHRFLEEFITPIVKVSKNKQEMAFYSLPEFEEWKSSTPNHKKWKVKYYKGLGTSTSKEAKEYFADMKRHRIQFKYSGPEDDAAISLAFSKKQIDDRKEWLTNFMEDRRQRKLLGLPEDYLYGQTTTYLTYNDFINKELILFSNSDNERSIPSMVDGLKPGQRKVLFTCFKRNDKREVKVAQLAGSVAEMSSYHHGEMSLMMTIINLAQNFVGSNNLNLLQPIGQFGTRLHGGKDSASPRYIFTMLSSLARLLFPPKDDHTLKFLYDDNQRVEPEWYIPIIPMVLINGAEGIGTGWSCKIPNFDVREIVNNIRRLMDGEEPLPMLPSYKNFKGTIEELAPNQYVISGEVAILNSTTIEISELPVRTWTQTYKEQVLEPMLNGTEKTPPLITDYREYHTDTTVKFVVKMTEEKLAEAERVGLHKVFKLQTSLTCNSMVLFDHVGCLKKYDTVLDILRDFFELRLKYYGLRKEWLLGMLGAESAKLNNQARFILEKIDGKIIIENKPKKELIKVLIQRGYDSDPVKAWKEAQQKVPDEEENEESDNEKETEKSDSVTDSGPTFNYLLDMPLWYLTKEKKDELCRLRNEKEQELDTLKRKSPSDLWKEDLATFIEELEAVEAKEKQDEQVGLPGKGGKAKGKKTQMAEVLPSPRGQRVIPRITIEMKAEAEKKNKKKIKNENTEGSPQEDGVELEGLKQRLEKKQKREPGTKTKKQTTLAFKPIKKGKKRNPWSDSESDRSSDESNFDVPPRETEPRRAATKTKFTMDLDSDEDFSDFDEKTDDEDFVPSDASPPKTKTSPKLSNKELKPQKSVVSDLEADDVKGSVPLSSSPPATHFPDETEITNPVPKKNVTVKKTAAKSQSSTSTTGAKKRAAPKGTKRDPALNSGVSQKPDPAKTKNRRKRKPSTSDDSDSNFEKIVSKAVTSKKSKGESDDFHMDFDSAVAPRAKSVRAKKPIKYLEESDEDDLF

[5] = Inhibition of human topoisomerase type 1B assessed as reduction in enzyme-mediated relaxation of supercoiled pBAD/Thio DNA after 30 mins by agarose gel electrophoresis method
How it was run: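 Human topoisomerase I, 0.5 U, in manufacturer's reaction buffer; enzyme mixed with compound before 200 ng supercoiled pBAD/Thio plasmid added, 20 μL final. 37 °C for 30 minutes; stopped with SDS/bromophenol blue/glycerol buffer; agarose gel electrophoresis read-out.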

[6] = system: Escherichia coli; assay: Antibacterial activity against Escherichia coli K12 MG1655 by microdilution method; format: functional; conditions: K-12 substr. MG1655; how it was run: as §1
[7] = Stability of the compound in DMSO-d6 solvent after several weeks by HPLC method; format: physicochemical
[8] = Solubility in DMSO-d6 solvent by 1H NMR method; format: physicochemical
[9] = Inhibition of recombinant Escherichia coli topoisomerase 1a expressed in Escherichia coli assessed as reduction in enzyme-mediated relaxation of supercoiled pBAD/Thio DNA preincubated with enzyme followed by substrate addition measured after 30 mins by high-throughput screening assay
[10] = Inhibition of recombinant Escherichia coli DNA gyrase expressed in Escherichia coli assessed as reduction in enzyme-mediated supercoiling of relaxed circular DNA preincubated with enzyme followed by substrate addition measured after 30 mins by agarose gel electrophoresis method
[11] = system: Bacillus spizizenii; assay: Antibacterial activity against Bacillus subtilis ATCC 6633 by microdilution method; format: functional
How it was run: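 Broth microdilution per standard protocol in cation-adjusted Mueller-Hinton broth; MIC taken as lowest inhibiting concentration.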

[12] = system: Vero; assay: Cytotoxicity against African green monkey Vero cells assessed as reduction in cell viability after 72 hrs by MTS assay; format: cell-based; conditions: Chlorocebus sabaeus
[13] = system: Mycobacterium tuberculosis; assay: Antimycobacterial activity against Mycobacterium tuberculosis H37Rv after 7 days by microplate alamar blue assay; format: functional; conditions: 168 h

Structure (SMILES) | Stability [1] | MIC [2] [µM] | IC50 [3] [µM] | pIC50 [3] | IC50 [4] [µM] | IC50 [5] [µM] | MIC [6] [µM] | Stability [7] | solubility [8] | IC50 [9] [µM] | IC50 [10] [µM] | MIC [11] [µM] | IC50 [12] [µM] | MIC [13] [µM]
Nc1ccc2c(c1)Oc1c(F)c(F)cc3c(=O)c(C(=O)O)cn-2c13 | Stable | 0.78 to 1.56 (≈ 0.258 to 0.515 µg/mL) | 1.95 | 5.71 | > 500 | 31.3 | > 200 | Stable | Insoluble | 0.8 to 2 | > 125 | – | – | –
CN1CCN(c2c(F)cc3c(=O)c(C(=O)O)cn4c3c2Oc2cc(N)ccc2-4)CC1 | – | – | 0.48 | 6.32 | 3.9 to 7.8 | 15.6 | – | – | – | – | 15.6 to 31.2 | – | – | –
N#Cc1ccc2c(c1)Oc1c(F)c(F)cc3c(=O)c(C(=O)O)cn-2c13 | – | 200 (≈ 68 µg/mL) | 31.2 | 4.51 | – | – | > 200 | – | – | – | – | > 200 | – | –
CC(=O)Nc1ccc2c(c1)Oc1c(F)c(F)cc3c(=O)c(C(=O)O)cn-2c13 | – | > 200 | 7.8 | 5.11 | – | – | > 200 | – | – | – | – | > 200 | – | –
Nc1ccc2c(c1)Oc1c(N3CC[C@H](N)C3)c(F)cc3c(=O)c(C(=O)O)cn-2c13 | – | 1.56 (≈ 0.618 µg/mL) | 0.48 to 0.97 | 6.14 | – | – | > 200 | – | – | – | – | 6.25 (≈ 2.48 µg/mL) | > 63.1 | –
O=C(O)c1cn2c3c(c(F)c(F)cc3c1=O)Oc1cc(C(F)(F)F)ccc1-2 | – | > 200 | 125 to 250 | 3.61 | – | – | > 200 | – | – | – | – | 25 (≈ 9.58 µg/mL) | – | –
Nc1ccc2c(c1)Oc1c(N3CCNCC3)c(F)cc3c(=O)c(C(=O)O)cn-2c13 | – | 0.39 (≈ 0.155 µg/mL) | 0.24 | 6.62 | 1.95 to 3.9 | 7.8 | > 200 | – | – | – | 7.8 to 15.6 | – | > 126 | –
Nc1ccc2c(c1)Oc1c(N3CCC(N4CCCCC4)CC3)c(F)cc3c(=O)c(C(=O)O)cn-2c13 | – | 0.39 to 0.78 (≈ 0.187 to 0.373 µg/mL) | 0.48 | – | – | 3.9 | > 200 | – | – | – | 15.6 | 1.56 (≈ 0.746 µg/mL) | 24.4 | 2.5 (≈ 1.2 µg/mL)
CN1CCN(c2c(F)cc3c(=O)c(C(=O)O)cn4c3c2Oc2cc([N+](=O)[O-])ccc2-4)CC1 | – | 1.56 (≈ 0.687 µg/mL) | 1.95 | 5.71 | – | 31.2 | 100 (≈ 44 µg/mL) | – | – | – | 62.5 to 125 | 0.78 (≈ 0.344 µg/mL) | 95 | 19 (≈ 8.37 µg/mL)
Nc1ccc2c(c1)Oc1c(NC3CCCC3)c(F)cc3c(=O)c(C(=O)O)cn-2c13 | – | 25 (≈ 9.88 µg/mL) | 3.9 | 5.41 | – | – | > 200 | – | – | – | – | 12.5 (≈ 4.94 µg/mL) | – | –
CCOC(=O)c1cn2c3c(c(F)c(F)cc3c1=O)Oc1cc([N+](=O)[O-])ccc1-2 | – | 50 (≈ 19.4 µg/mL) | 15.6 | 4.81 | – | – | > 200 | – | – | – | – | 25 (≈ 9.71 µg/mL) | – | –
Nc1ccc2c(c1)Oc1c(NCCc3ccccc3)c(F)cc3c(=O)c(C(=O)O)cn-2c13 | – | 50 (≈ 21.6 µg/mL) | 3.9 | 5.41 | – | – | > 200 | – | – | – | – | 25 to 50 (≈ 10.8 to 21.6 µg/mL) | – | –
Nc1ccc2c(c1)Oc1c(NCCN3CCOCC3)c(F)cc3c(=O)c(C(=O)O)cn-2c13 | – | 0.78 (≈ 0.344 µg/mL) | – | – | – | 7.8 to 15.6 | > 200 | – | – | – | 15.6 to 31.2 | 1.56 (≈ 0.687 µg/mL) | 43 | 21.6 (≈ 9.51 µg/mL)
O=C(O)c1cn2c3c(c(N4CCNCC4)c(F)cc3c1=O)Oc1cc([N+](=O)[O-])ccc1-2 | – | > 200 | 3.9 | 5.41 | – | – | > 200 | – | – | – | – | > 200 | – | –
Nc1ccc2c(c1)Oc1c(NC3CCCCC3)c(F)cc3c(=O)c(C(=O)O)cn-2c13 | – | 25 (≈ 10.2 µg/mL) | 3.9 | 5.41 | – | – | > 200 | – | – | – | – | 12.5 (≈ 5.12 µg/mL) | – | –
N[C@H]1CCN(c2c(F)cc3c(=O)c(C(=O)O)cn4c3c2Oc2cc([N+](=O)[O-])ccc2-4)C1 | – | 1.56 (≈ 0.665 µg/mL) | 0.48 | 6.32 | 1.95 to 3.9 | 7.8 | > 200 | – | – | – | 3.9 | 0.78 (≈ 0.333 µg/mL) | > 50 | > 50
CC1CCN(c2c(F)cc3c(=O)c(C(=O)O)cn4c3c2Oc2cc(N)ccc2-4)CC1 | – | 3.12 (≈ 1.28 µg/mL) | 3.9 | 5.41 | – | – | > 200 | – | – | – | – | 0.78 (≈ 0.319 µg/mL) | – | –
CCOC(=O)c1cn2c3c(c(N4CCN(C)CC4)c(F)cc3c1=O)Oc1cc([N+](=O)[O-])ccc1-2 | – | 25 (≈ 11.7 µg/mL) | 1.95 | 5.71 | – | – | > 200 | – | – | – | – | 50 (≈ 23.4 µg/mL) | – | –
CC(=O)c1ccc2c(c1)Oc1c(F)c(F)cc3c(=O)c(C(=O)O)cn-2c13 | – | > 200 | 15.6 | 4.81 | – | – | > 200 | – | – | – | – | > 200 | – | –
O=C(O)c1cn2c3c(c(F)c(F)cc3c1=O)Oc1cc([N+](=O)[O-])c(Cl)cc1-2 | – | 0.39 (≈ 0.154 µg/mL) | 31.2 | 4.51 | – | 31.2 | 50 (≈ 19.7 µg/mL) | – | – | – | 62.5 | 3.12 (≈ 1.23 µg/mL) | > 127 | 29 (≈ 11.4 µg/mL)
CCOC(=O)c1cn2c3c(c(F)c(F)cc3c1=O)Oc1cc(C(F)(F)F)ccc1-2 | – | > 200 | 125 to 250 | 3.6 | – | – | > 200 | – | – | – | – | > 200 | – | –
CC(C)(C)OC(=O)N[C@H]1CCN(c2c(F)cc3c(=O)c(C(=O)O)cn4c3c2Oc2cc(N)ccc2-4)C1 | – | – | 3.9 | 5.41 | – | – | > 200 | – | – | – | – | 12.5 (≈ 6.21 µg/mL) | – | –
CCCCCCNc1c(F)cc2c(=O)c(C(=O)O)cn3c2c1Oc1cc(N)ccc1-3 | – | > 200 | 15.6 | 4.81 | – | – | > 200 | – | – | – | – | > 200 | – | –
CCOC(=O)c1cn2c3c(c(F)c(F)cc3c1=O)Oc1cc(C#N)ccc1-2 | – | > 200 | 31.2 | 4.51 | – | – | > 200 | – | – | – | – | 200 (≈ 73.7 µg/mL) | – | –
Nc1ccc2c(c1)Oc1c(N3CCOCC3)c(F)cc3c(=O)c(C(=O)O)cn-2c13 | – | 0.19 to 0.39 (≈ 0.0755 to 0.155 µg/mL) | 0.97 | 6.01 | – | – | > 200 | – | – | – | 7.8 | 0.19 (≈ 0.0755 µg/mL) | 24.7 | 3.5 (≈ 1.39 µg/mL)
O=C(O)c1cn2c3c(c(F)c(F)cc3c1=O)Oc1cc([N+](=O)[O-])ccc1-2 | – | 0.78 (≈ 0.281 µg/mL) | 15.6 | 4.81 | – | – | 200 (≈ 72 µg/mL) | – | – | – | – | 12.5 (≈ 4.5 µg/mL) | – | –
Nc1ccc2c(c1)Oc1c(N3CC[C@@H](N)C3)c(F)cc3c(=O)c(C(=O)O)cn-2c13 | – | 6.25 (≈ 2.48 µg/mL) | 0.48 to 0.97 | 6.14 | – | – | – | – | – | – | – | 12.5 (≈ 4.95 µg/mL) | > 63.1 | > 63.1
